Measurements gathered from unrelated publications.
Lines come from different studies, so protocols differ.
Target: Interleukin-1 receptor-associated kinase 1 (IRAK1, Homo sapiens, UniProt P51617)

Compound | assay | conditions | remaining binding
C=CC(=O)N1CCC(C(=O)NCC(=O)N2CCN(c3nc(-c4cnc(N)nc4C(F)F)nc(N4CCOCC4)n3)CC2)CC1 | binding, competition with immobilised ligand | 1 µM | 100%
Cc1c(NC(=O)c2cc(C(N)=O)nc3cc(F)ccc23)c(C(F)(F)F)nn1Cc1ccc(C(C)(C)C)cc1 | cell-free assay, competition with immobilised ligand | 1 µM | 100%
Cc1cnc(Nc2ccc(C(=O)N3CCC(N4CCCC4)CC3)cc2)nc1-c1cc2ccccc2s1 | binding, competition with immobilised ligand | 1 µM | 0%
Nc1ncc2c(n1)-c1c([nH]c3ccc(C#CC4CC4)cc13)CCCC2 | binding, competition with immobilised ligand | 1 µM | 96%
O=C(NCCCN1CCOCC1)c1ccc(Nc2ncc(Cl)c(-c3ccc(Cl)s3)n2)cc1 | binding, competition with immobilised ligand | 1 µM | 0.15%
Cc1cnn2ncc(-c3ccnc(N(C)C)n3)c2c1 | binding | 1 µM | 100%
O=C(c1ccc(Nc2ncc(Cl)c(-c3ccc(Cl)s3)n2)cc1)N1CCC(N2CCCC2)CC1 | binding, competition with immobilised ligand | 1 µM | 0.05%
CN(C)c1nccc(-c2cnn3ncccc23)n1 | binding | 1 µM | 71%
N#CC1(c2ccccn2)CCN(Cc2cc(C(=O)N3CCCC3)c(=O)n3ccccc23)CC1 | cell-free assay, competition with immobilised ligand | 1 µM | 100%
CN(CCCC(F)(F)F)c1nccc(-c2cnn3ncccc23)n1 | binding | 1 µM | 100%
CCN1CCN(Cc2ccc(C(=O)Nc3ccc(C)c(Oc4ccc5c(c4)CC(=O)N5)c3)cc2C(F)(F)F)CC1 | binding, competition with immobilised ligand | 1 µM | 100%
FC(F)(F)Oc1cccc(-c2cnc3ccc(-c4ccncc4)nn23)c1 | cell-free assay, competition with immobilised ligand | 5 µM | 10%
COc1cnc(Nc2cccc(S(N)(=O)=O)c2)nc1N1CCN(c2ccccc2)C(=O)C1 | binding, competition with immobilised ligand | 1 µM | 55%
CN(c1ccnc(CNc2nc(Nc3ccc4c(c3)CC(=O)N4)ncc2C(F)(F)F)n1)S(C)(=O)=O | cell-free assay, competition with immobilised ligand | 1 µM | 13%
CC1CCCN1c1nccc(-c2cnn3ncccc23)n1 (stereo not drawn) | binding | 1 µM | 85%
C[C@H](c1cccc(C#N)c1)n1cc(Cl)cc(C(N)=O)c1=N | cell-free assay, competition with immobilised ligand | 1 µM | 71%
O=C(Nc1c[nH]nc1C(=O)NC1CCNCC1)c1cc(F)cc(F)c1 | binding, competition with immobilised ligand | 1 µM | 95%
COc1ccc2cc(OCC3(C(=O)O)CN(C(=O)c4ccc(F)cc4)C3)ccc2c1 | cell-free assay, competition with immobilised ligand | 1 µM | 100%
C[C@H]1CCN(c2nccc(-c3cnn4ncccc34)n2)C1 | binding | 1 µM | 100%
C[C@@]1(Cc2ccc(C#N)cc2)C(=O)N(c2cc(Cl)cc(Cl)c2)c2ncc(C(=O)NC3(c4nc(C5CCC5)no4)CC3)n21 | cell-free assay, competition with immobilised ligand | 1 µM | 100%
N[C@H]1CCN(c2nccc(-c3cnn4ncccc34)n2)C1 | binding | 1 µM | 90%
